Source: ChEMBL document CHEMBL1126286, “Oral hypoglycemic agents. Pyrimido[1,2-a]indoles and related compounds” (1992)

Columns and labels:
Type in all cases: functional
Rattus norvegicus [1] = species: Rattus norvegicus; experiment: Potency to dissociate hypoglycemic activity relative to compound 38
Summary of the method: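 Three-point oral dose-response in fed male Sprague-Dawley CD rats, eight per group, with the reference standard run alongside; 10, 30 and 100 mg/kg po (some studies 10, 20, 50 mg/kg). Rats exsanguinated by decapitation at 4 h; blood into EDTA and Trasylol, plasma glucose by glucose oxidase-peroxidase; potency relative to standard.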

Rattus norvegicus [2] = experiment: Hypoglycemic activity was tested in rats at a standard dose of 100 mg/kg and calculated as percent of vehicle control after 4 hours (six rats per group)
Summary of the method: (§1)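 Fed male Sprague-Dawley CD rats (280-320 g), six per group, 100 mg/kg po as solution in water or suspension in 0.5% carboxymethylcellulose (1 mL/kg); parallel vehicle controls. Tail-vein blood (0.3 mL) taken 2 and 4 h post-dose into EDTA and Trasylol; plasma glucose by glucose oxidase-peroxidase, expressed as percent of vehicle control; Student-Newman-Keuls test for significance.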

Rattus norvegicus [3] = experiment: Hypoglycemic activity was tested in rats at a standard dose of 100 mg/kg and calculated as percent of vehicle control after 2 hours (six rats per group); summary of the method: as §1

SMILES: CC1(C)CN=C2N(C1)c1ccccc1C2(N)c1ccccc1.Cl.Cl (stereo unspecified)
- Relative potency (Rattus norvegicus [1]): 0.9
- Blood glucose (Rattus norvegicus [2]): 68%
- Blood glucose (Rattus norvegicus [3]): 78%

SMILES: Cl.Cl.NC1(c2ccccc2)C2=NCCCN2c2ccccc21 (stereo unspecified)
- Relative potency (Rattus norvegicus [1]): 0.47
- Blood glucose (Rattus norvegicus [2]): 93%
- Blood glucose (Rattus norvegicus [3]): 84%

SMILES: Cl.Cl.OC1(c2ccccc2)C2=NCC3(CCNCC3)CN2c2ccccc21 (stereo unspecified)
- Blood glucose (Rattus norvegicus [2]): 92%
- Blood glucose (Rattus norvegicus [3]): 102%

SMILES: CC1(C)CN=C2N(C1)c1ccccc1C2(NC(=O)c1ccccc1)c1ccccc1.Cl (stereo unspecified)
- Blood glucose (Rattus norvegicus [2]): 116%
- Blood glucose (Rattus norvegicus [3]): 104%

SMILES: CCCCC1(O)C2=NCC3(CCCCC3)CN2c2ccccc21.Cl (stereo unspecified)
- Relative potency (Rattus norvegicus [1]): 3.69
- Blood glucose (Rattus norvegicus [2]): 68%
- Blood glucose (Rattus norvegicus [3]): 60%

SMILES: C=CCC1(O)C2=NCC(C)(C)CN2c2ccccc21.Cl (stereo unspecified)
- Blood glucose (Rattus norvegicus [2]): 74%
- Blood glucose (Rattus norvegicus [3]): 86%

SMILES: CC1(C)CN=C2N(C1)c1ccccc1C2(O)C1CC1.Cl (stereo unspecified)
- Relative potency (Rattus norvegicus [1]): 0.11
- Blood glucose (Rattus norvegicus [2]): 81%
- Blood glucose (Rattus norvegicus [3]): 83%

SMILES: CCC1(O)C2=NCC(C)(C)CN2c2ccccc21.Cl (stereo unspecified)
- Blood glucose (Rattus norvegicus [2]): 93%
- Blood glucose (Rattus norvegicus [3]): 89%

SMILES: CC(C)(C)CC1(O)C2=NCC(C)(C)CN2c2ccccc21.Cl (stereo unspecified)
- Relative potency (Rattus norvegicus [1]): 0.65
- Blood glucose (Rattus norvegicus [2]): 81%
- Blood glucose (Rattus norvegicus [3]): 68%

SMILES: CC1(C)CN=C2N(C1)c1ccccc1C2(NS(C)(=O)=O)c1ccccc1.Cl (stereo unspecified)
- Relative potency (Rattus norvegicus [1]): 0.04
- Blood glucose (Rattus norvegicus [2]): 67%
- Blood glucose (Rattus norvegicus [3]): 76%

SMILES: CCCC(=O)NC1(c2ccccc2)C2=NCC(C)(C)CN2c2ccccc21.Cl (stereo unspecified)
- Blood glucose (Rattus norvegicus [2]): 77%
- Blood glucose (Rattus norvegicus [3]): 101%

SMILES: CCCCC1(O)C2=NCC(C)(C)CN2c2ccccc21.Cl (stereo unspecified)
- Blood glucose (Rattus norvegicus [2]): 67%
- Blood glucose (Rattus norvegicus [3]): 58%

SMILES: Cl.OC1(c2ccc3ccccc3c2)C2=NCCCN2c2ccccc21 (stereo unspecified)
- Relative potency (Rattus norvegicus [1]): 0.01
- Blood glucose (Rattus norvegicus [2]): 64%
- Blood glucose (Rattus norvegicus [3]): 88%

SMILES: Cl.OC1(c2ccccc2)C2=NCCCN2c2ccccc21 (stereo unspecified)
- Relative potency (Rattus norvegicus [1]): 0.52
- Blood glucose (Rattus norvegicus [2]): 82%
- Blood glucose (Rattus norvegicus [3]): 86%

SMILES: Cl.OC1(CC2CCCCC2)C2=NCCCN2c2ccccc21 (stereo unspecified)
- Relative potency (Rattus norvegicus [1]): 0.12
- Blood glucose (Rattus norvegicus [2]): 81%
- Blood glucose (Rattus norvegicus [3]): 77%

SMILES: CC(C)CC1(O)C2=NCCCN2c2ccccc21.Cl (stereo unspecified)
- Blood glucose (Rattus norvegicus [2]): 86%
- Blood glucose (Rattus norvegicus [3]): 79%

SMILES: CCOCCCCC1(O)C2=NCCCN2c2ccccc21.Cl (stereo unspecified)
- Blood glucose (Rattus norvegicus [2]): 96%
- Blood glucose (Rattus norvegicus [3]): 100%

SMILES: COCC(C)CC1(O)C2=NCCCN2c2ccccc21.Cl (stereo unspecified)
- Blood glucose (Rattus norvegicus [2]): 98%
- Blood glucose (Rattus norvegicus [3]): 94%

SMILES: CC1(C)CN=C2N(C1)c1ccccc1C2(O)c1ccccc1.Cl (stereo unspecified)
- Relative potency (Rattus norvegicus [1]): 1
- Blood glucose (Rattus norvegicus [2]): 75%
- Blood glucose (Rattus norvegicus [3]): 90%

SMILES: COCC(C)CC1(O)C2=NCC(C)(C)CN2c2ccccc21.Cl (stereo unspecified)
- Relative potency (Rattus norvegicus [1]): 0.47
- Blood glucose (Rattus norvegicus [2]): 72%
- Blood glucose (Rattus norvegicus [3]): 73%

SMILES: CC(=O)NC1(c2ccccc2)C2=NCC3(CCCC3)CN2c2ccccc21.Cl (stereo unspecified)
- Blood glucose (Rattus norvegicus [2]): 90%
- Blood glucose (Rattus norvegicus [3]): 99%

SMILES: CC(C)CC1(O)C2=NCC(C)(C)CN2c2ccccc21.Cl (stereo unspecified)
- Relative potency (Rattus norvegicus [1]): 0.69
- Blood glucose (Rattus norvegicus [2]): 77%
- Blood glucose (Rattus norvegicus [3]): 88%

SMILES: Cl.OCC#CC1(O)C2=NCCCN2c2ccccc21 (stereo unspecified)
- Blood glucose (Rattus norvegicus [2]): 94%
- Blood glucose (Rattus norvegicus [3]): 94%

SMILES: CC(=O)NC1(c2cccc(Cl)c2)C2=NCCCN2c2ccccc21.Cl (stereo unspecified)
- Relative potency (Rattus norvegicus [1]): 0.5
- Blood glucose (Rattus norvegicus [2]): 85%
- Blood glucose (Rattus norvegicus [3]): 89%

SMILES: Cl.NC1(c2cccc(Cl)c2)C2=NCCCN2c2ccccc21 (stereo unspecified)
- Blood glucose (Rattus norvegicus [2]): 84%
- Blood glucose (Rattus norvegicus [3]): 95%

SMILES: COCCCCC1(O)C2=NCC(C)(C)CN2c2ccccc21.Cl (stereo unspecified)
- Relative potency (Rattus norvegicus [1]): 0.05
- Blood glucose (Rattus norvegicus [2]): 87%
- Blood glucose (Rattus norvegicus [3]): 79%

SMILES: CCC(CC)CC1(O)C2=NCCCN2c2ccccc21.Cl (stereo unspecified)
- Relative potency (Rattus norvegicus [1]): 0.86
- Blood glucose (Rattus norvegicus [2]): 68%
- Blood glucose (Rattus norvegicus [3]): 82%

SMILES: Cl.OC1(c2cccc(Cl)c2)C2=NCCCN2c2ccccc21 (stereo unspecified)
- Blood glucose (Rattus norvegicus [2]): 84%
- Blood glucose (Rattus norvegicus [3]): 99%

SMILES: CC(=O)NC1(c2ccccc2)C2=NCCCN2c2ccccc21.Cl (stereo unspecified)
- Relative potency (Rattus norvegicus [1]): 0.03
- Blood glucose (Rattus norvegicus [2]): 75%
- Blood glucose (Rattus norvegicus [3]): 76%

SMILES: CCCCCCC1(O)C2=NCC(C)(C)CN2c2ccccc21.Cl (stereo unspecified)
- Blood glucose (Rattus norvegicus [2]): 107%
- Blood glucose (Rattus norvegicus [3]): 103%

SMILES: CC(C)CCC1(O)C2=NCC(C)(C)CN2c2ccccc21.Cl (stereo unspecified)
- Blood glucose (Rattus norvegicus [2]): 78%
- Blood glucose (Rattus norvegicus [3]): 65%

SMILES: COCCCCC1(O)C2=NCCCN2c2ccccc21.Cl (stereo unspecified)
- Blood glucose (Rattus norvegicus [2]): 87%
- Blood glucose (Rattus norvegicus [3]): 86%

SMILES: CCOCCCCC1(O)C2=NCC(C)(C)CN2c2ccccc21.Cl (stereo unspecified)
- Blood glucose (Rattus norvegicus [2]): 86%
- Blood glucose (Rattus norvegicus [3]): 88%

SMILES: Cl.OC1(c2ccccc2)C2=NCC3(CCCCCC3)CN2c2ccccc21 (stereo unspecified)
- Relative potency (Rattus norvegicus [1]): 0.3
- Blood glucose (Rattus norvegicus [2]): 76%
- Blood glucose (Rattus norvegicus [3]): 87%

SMILES: Cl.OC1(c2ccccc2)C2=NCC3(CCCC3)CN2c2ccccc21 (stereo unspecified)
- Relative potency (Rattus norvegicus [1]): 0.1
- Blood glucose (Rattus norvegicus [2]): 71%
- Blood glucose (Rattus norvegicus [3]): 75%

SMILES: CC(CCC1(O)C2=NCCCN2c2ccccc21)c1ccccc1.Cl (stereo unspecified)
- Blood glucose (Rattus norvegicus [2]): 88%
- Blood glucose (Rattus norvegicus [3]): 99%

SMILES: COC(C)CCC1(O)C2=NCCCN2c2ccccc21.Cl (stereo unspecified)
- Blood glucose (Rattus norvegicus [2]): 95%
- Blood glucose (Rattus norvegicus [3]): 88%

SMILES: Cc1ccc(S(=O)(=O)NC(=O)NC2(c3ccccc3)C3=NCC(C)(C)CN3c3ccccc32)cc1.Cl (stereo unspecified)
- Blood glucose (Rattus norvegicus [2]): 90%
- Blood glucose (Rattus norvegicus [3]): 101%

SMILES: CC(=O)NC1(c2ccccc2)C2=NCC(C)(C)CN2c2ccccc21.Cl (stereo unspecified)
- Relative potency (Rattus norvegicus [1]): 0.03
- Blood glucose (Rattus norvegicus [2]): 77%
- Blood glucose (Rattus norvegicus [3]): 85%

SMILES: COC(C)CCC1(O)C2=NCC(C)(C)CN2c2ccccc21.Cl (stereo unspecified)
- Relative potency (Rattus norvegicus [1]): 1.1
- Blood glucose (Rattus norvegicus [2]): 73%
- Blood glucose (Rattus norvegicus [3]): 69%

SMILES: CC1(C)CN=C2N(C1)c1ccccc1C2(O)CCCCOCc1ccccc1.Cl (stereo unspecified)
- Blood glucose (Rattus norvegicus [2]): 91%
- Blood glucose (Rattus norvegicus [3]): 76%

SMILES: CC(=O)NC1(c2ccc3ccccc3c2)C2=NCCCN2c2ccccc21.Cl (stereo unspecified)
- Blood glucose (Rattus norvegicus [2]): 100%
- Blood glucose (Rattus norvegicus [3]): 104%

SMILES: CC(=O)NC1(c2ccccc2)C2=NCCCCN2c2ccccc21.Cl (stereo unspecified)
- Relative potency (Rattus norvegicus [1]): 0.13
- Blood glucose (Rattus norvegicus [2]): 73%
- Blood glucose (Rattus norvegicus [3]): 86%

SMILES: CC1(C)CN=C2N(C1)c1ccccc1C2(O)CC1CCCCC1.Cl (stereo unspecified)
- Blood glucose (Rattus norvegicus [2]): 84%
- Blood glucose (Rattus norvegicus [3]): 79%

SMILES: Cl.OC1(c2ccccc2)C2=NCC3(CCCCC3)CN2c2ccccc21 (stereo unspecified)
- Relative potency (Rattus norvegicus [1]): 1.33
- Blood glucose (Rattus norvegicus [2]; 100 mg/kg): 60%
- Blood glucose (Rattus norvegicus [3]; 100 mg/kg): 78%

SMILES: Cl.OC1(c2ccccc2)C2=NCC3(CCCCC3)CN2c2ccccc21 (single isomer, unassigned; (+))
- Blood glucose (Rattus norvegicus [2]; 100 mg/kg): 69%
- Blood glucose (Rattus norvegicus [3]; 100 mg/kg): 82%

SMILES: Cl.OC1(c2ccccc2)C2=NCC3(CCCCC3)CN2c2ccccc21 (single isomer, unassigned; (-))
- Blood glucose (Rattus norvegicus [2]; 100 mg/kg): 71%
- Blood glucose (Rattus norvegicus [3]; 100 mg/kg): 81%
